The text below walks through data of article PMC12529337 (RSC Medicinal Chemistry, 2025).

Series [1] concerns MDA-MB-231 cells. Put plainly: MTT assay, anticancer activity, MDA-MB-231. Type of series: cell-based, human. Conditions: for IC50: read-out: IC50 MDA-MB-231.
For series [2], the system named is MCF-7 cells. Put plainly: MTT assay, anticancer activity, MCF-7. The format is cell-based, human. Conditions: read-out: IC50 MCF-7.
Series [3] has as its system MCF-10A cells. Put plainly: MTT assay, normal counterpart MCF-10A. The note with it: 72 h, read-out: IC50 MCF-10A. Type of series: cell-based, human.
Series [4] deals with MDA-MB-231 cells. Briefly: TUNEL assay, nuclear DNA damage. The format is cell-based, human. Conditions: 1 μM, 24 h. The method, boiled down:
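MDA-MB-231 cells (DMEM/F12, 5% FBS) were grown on coverslips and treated for 24 h with 1 μM test compound in DMSO or with vehicle. Cells were PBS-washed, methanol-fixed (−20 °C, 15 min) and incubated with the one-step TUNEL (FITC) enzyme for 35 min at 37 °C in the dark. DAPI counterstain was 0.2 mg mL−1 for 10 min at RT. Imaging used fluorescence microscopy at 20× (490/515 nm; DAPI 350/460 nm), three independent experiments.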

For series [5], the system named is iNOS expression in murine macrophages RAW 264.7. Put plainly: iNOS expression by immunofluorescence in RAW 264.7. Type of series: cell-based. The note with it: 5 μM, co-treated with LPS 1 μg/mL, 24 h. The method, boiled down:
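On coverslips, RAW 264.7 cells received LPS 1 μg mL−1 with test compound (5 μM) or indomethacin (50 μM) in 1% FBS medium for 24 h. Cells were methanol-fixed (−20 °C, 15 min) and incubated overnight at 4 °C with anti-iNOS (1:100, 2% BSA), then Alexa Fluor 568 goat anti-mouse (1:500). DAPI 0.2 μg mL−1 was applied. Images taken at 40× were used for semi-quantitative fluorescence measurement, two independent experiments.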

Series [6] concerns the target T1, human topoisomerase I (hTopoI) (Homo sapiens, UniProt P11387).
T1 sequence (P11387 1-765): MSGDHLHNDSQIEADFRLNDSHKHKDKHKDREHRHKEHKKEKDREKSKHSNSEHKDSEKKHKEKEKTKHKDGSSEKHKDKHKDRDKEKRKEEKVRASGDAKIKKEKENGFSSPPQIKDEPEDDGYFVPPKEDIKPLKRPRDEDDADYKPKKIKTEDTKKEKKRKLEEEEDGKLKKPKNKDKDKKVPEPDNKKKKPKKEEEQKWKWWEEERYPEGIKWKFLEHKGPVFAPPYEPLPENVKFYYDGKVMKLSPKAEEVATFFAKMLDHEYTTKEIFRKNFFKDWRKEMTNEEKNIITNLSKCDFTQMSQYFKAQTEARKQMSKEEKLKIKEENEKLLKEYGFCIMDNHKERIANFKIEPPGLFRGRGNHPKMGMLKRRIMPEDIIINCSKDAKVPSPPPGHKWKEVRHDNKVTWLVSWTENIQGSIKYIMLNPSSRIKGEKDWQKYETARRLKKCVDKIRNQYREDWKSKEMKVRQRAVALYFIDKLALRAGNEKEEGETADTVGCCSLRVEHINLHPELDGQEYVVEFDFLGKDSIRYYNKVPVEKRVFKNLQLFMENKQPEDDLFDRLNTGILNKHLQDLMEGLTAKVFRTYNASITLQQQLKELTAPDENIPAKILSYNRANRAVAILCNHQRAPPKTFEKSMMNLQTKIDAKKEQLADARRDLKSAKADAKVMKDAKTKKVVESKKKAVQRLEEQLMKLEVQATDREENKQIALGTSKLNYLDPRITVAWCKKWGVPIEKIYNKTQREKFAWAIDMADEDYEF
Put plainly: Human topoisomerase I relaxation assay. The format is biochemical. Conditions: for inhibition of hTopoI relaxation of supercoiled DNA: pHOT1, 1 h 37 °C, gel. The method, boiled down: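 Recombinant human topoisomerase I (2 units) with 0.25 μg supercoiled pHOT1 plasmid as substrate. Test compound (in DMSO) at 0.001, 0.01, 0.1 and 1 μM; DMSO vehicle control. Incubated 1 h at 37 °C. Run on a 1% agarose gel in 1× TAE without ethidium bromide, then post-stained with EB ([…], 30 min), washed and viewed under UV.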

Series [7] relates to NO production in murine macrophages RAW 264.7. Briefly: NO production. The note with it: 24 h, LPS 1 μg/mL. The format is cell-based. The method, boiled down:
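Plated RAW 264.7 cells were treated after 24 h with test compound (5 or 10 μM, in DMSO) plus LPS 1 μg mL−1 in 1% FBS medium for 24 h. Indomethacin (5, 10, 50 μM) was the positive control. Medium was mixed 1:1 with Griess reagent for 30 min at RT and A540 was read. Results are % NO vs LPS-only, three experiments in triplicate.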

In series [8] the test system is ROS production in murine macrophages RAW 264.7. Put plainly: ROS production. The format is cell-based. The note with it: LPS; for ROS reduction: concentration not stated in text (5 or 10 μM); for antioxidant activity (ROS production): lower dosage (5 μM). The method, boiled down: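 RAW 264.7 cells received the same treatment as in the Griess assay: LPS 1 μg mL−1 plus test compound at 5 or 10 μM, 24 h, 1% FBS. NAC (5 × 103, 10 × 103, 20 × 103 μM) was the positive control. After PBS washing, H2DCFDA 25 μM was added for 40 min at 37 °C. Fluorescence was read at λex 485/λem 535. Results are % ROS from mean fluorescence of co-treated vs LPS-alone wells, three experiments in triplicate.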

Series [9] concerns murine macrophages RAW 264.7. Briefly: MTT test, cytotoxicity on RAW 264.7 macrophages. Type of series: cell-based. The note with it: for cytotoxicity toward RAW 264.7: 10 μM, 24 h. The method, boiled down:
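RAW 264.7 cells were kept in high-glucose DMEM with 10% FBS at 37 °C and 5% CO2. Cells were seeded in 48-well plates and exposed for 24 h to varying test compound concentrations (in DMSO). Viability was measured by MTT and expressed as % of control. Three independent experiments were run in triplicate.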

Setting [10] is: MTT, mean ± SD, normal mammary epithelial cells.

Like-named read-outs stand apart in the source and are kept apart here.

For `C[C@@H](c1ccccc1)n1cc[n+](C)c1` [(S)-P1, (S)-3-Methyl-1-(1-phenylethyl)-1H-imidazol-3-ium iodide], the IC50 in series [1] (Homo sapiens, MDA-MB-231, 72 h) was 87 ± 7.6 µM; in series [2] (Homo sapiens, MCF7, 72 h), > 100 µM; in series [3] (Homo sapiens, MCF-10A), > 100 µM.
As for `C[C@@H](c1ccccc1)n1cc[n+]([C@@H](C)c2ccccc2)c1` [(S)-P2, 1,3-Bis((S)-1′-phenylethyl)imidazolium chloride], the IC50 in series [1] (Homo sapiens, MDA-MB-231, 72 h) was 10.8 ± 1.1 µM; in series [2] (Homo sapiens, MCF7, 72 h) it was 16.3 ± 1.3 µM; in series [3] (Homo sapiens, MCF-10A), 28.8 ± 1.9 µM.
Turning to “(S)-3-Methyl-1-(1-phenylethyl)-1H-imidazol-3-ium gold(I) chloride [(S)-AuL1]”, the IC50 in series [1] (MTT, 72 h, mean ± SD) was found to be 0.5 ± 0.1 µM; in series [2] (MTT, 72 h, mean ± SD), 1.7 ± 0.1 µM; in series [3] (setting [10]), 11.5 ± 0.5 µM. Also, the “nuclear DNA damage (TUNEL green fluorescence)” value in series [4] is “marked genomic DNA damage”. Further, the “intracellular iNOS expression vs LPS-treated cells” value in [5] is recorded as “net diminution”. Also, the “inhibition of hTopoI relaxation of supercoiled DNA” value in [6] (0.001 μM) was “no inhibition”; in series [6] (0.01 μM), “partially”; in [6] (0.1 μM) it was “partially”; in series [6] (1 μM), “totally inhibited”. Moreover, the “reduction of NO production” value in series [7] (5 μM) is reported as “about 33%”; in series [7] (10 μM), ~57%. Besides, in [8] (10 μM), the “reduction of ROS production” value is ~32%.
For `C[C@@H](c1ccccc1)n1cc[n+]([C@@H](C)c2ccccc2)c1.[Cl][Ag]` [(S)-AgL2, 1,3-Bis((S)-1′-phenylethyl)imidazolium silver(I) chloride], the 50% inhibitory concentration (IC50) came to 14.3 ± 1.2 µM in [1] (MTT, 72 h, mean ± SD); 4.2 ± 0.3 µM in [2] (MTT, 72 h, mean ± SD); 24 ± 1.1 µM in series [3] (setting [10]). The ROS reduction entry in [8] is listed as “about 15%”.
Turning to `C[C@@H](c1ccccc1)n1cc[n+]([C@@H](C)c2ccccc2)c1.[Cl][Au]` [(S)-AuL2, 1,3-Bis((S)-1′-phenylethyl)imidazolium gold(I) chloride], the IC50 turned out to be 2.3 ± 0.1 µM in [1] (MTT, 72 h, mean ± SD); 1.8 ± 0.1 µM in series [2] (MTT, 72 h, mean ± SD); 5.3 ± 0.2 µM in [3] (setting [10]). In series [5], the “intracellular iNOS expression vs LPS-treated cells” value was “net diminution”. Moreover, the “antioxidant activity (ROS production)” value in [8] is on record as “did not exert any antioxidant activity”. Moreover, the “cytotoxicity toward RAW 264.7” value in series [9] is given as “cytotoxic”.
With “(S)-3-Methyl-1-(1-phenylethyl)-1H-imidazol-3-ium silver(I) iodide [(S)-AgL1]”, the “IC50 MDA-MB-231” value in series [1] (MTT, 72 h, mean ± SD) is “totally inactive”. The IC50 is > 100 µM in series [1] (MTT, 72 h, mean ± SD); 7.5 ± 0.8 µM in [2] (MTT, 72 h, mean ± SD); 77.1 ± 6.8 µM in [3] (setting [10]).
For the compound `C[C@H](c1ccccc1)n1cc[n+]([C@H](C)c2ccccc2)c1` [(R)-P2, 1,3-Bis((R)-1′-phenylethyl)imidazolium chloride], the IC50 was > 100 µM in series [1] (Homo sapiens, MDA-MB-231, 72 h); 58 ± 4.3 µM in series [2] (Homo sapiens, MCF7, 72 h); 28.2 ± 1.9 µM in series [3] (Homo sapiens, MCF-10A).
As to `C[C@H](c1ccccc1)n1cc[n+]([C@H](C)c2ccccc2)c1.[Cl][Au]` [(R)-AuL2, 1,3-Bis((R)-1′-phenylethyl)imidazolium gold(I) chloride], the IC50 was found to be 6.9 ± 0.3 µM in [1] (MTT, 72 h, mean ± SD); 7 ± 0.6 µM in series [2] (MTT, 72 h, mean ± SD); 7.1 ± 0.5 µM in series [3] (setting [10]). The “reduction of NO production” value in [7] (5 μM) is on record as “about 18%”. Further, in series [8], the “antioxidant activity (ROS production)” value is “did not exert any antioxidant activity”. Further, in [9], the “cytotoxicity toward RAW 264.7” value is reported as “cytotoxic”.
On to `CC(=O)N[C@@H](CS)C(=O)O` [NAC, N-acetyl-cysteine, reference compound], for which the “reduction in ROS levels” value is recorded as “about 25%” in series [8] (10 × 10^3 μM) and ~40% in series [8] (20 × 10^3 μM). The “residual viability vs LPS-treated cells” value in series [9] (5 × 10^3, 10 × 10^3 and 20 × 10^3 μM, data not shown) was “about 98.7%”.
On to `C[C@H](c1ccccc1)n1cc[n+](C)c1` [(R)-P1, (R)-3-Methyl-1-(1-phenylethyl)-1H-imidazol-3-ium iodide], for which the IC50 in [1] (Homo sapiens, MDA-MB-231, 72 h) was determined as 71 ± 6.8 µM; in series [2] (Homo sapiens, MCF7, 72 h), 34 ± 2.4 µM; in series [3] (Homo sapiens, MCF-10A) it was 40.3 ± 3.6 µM.
As for `N.N.[Cl][Pt][Cl]` [Cisplatin, cisplatin, reference compound], the IC50 in series [1] (MTT, 72 h, mean ± SD) was determined as 29.5 ± 0.9 µM; in [2] (MTT, 72 h, mean ± SD), 37.3 ± 1.2 µM; in series [3] (setting [10]), 79.4 ± 1.6 µM.
For `C[C@H](c1ccccc1)n1cc[n+](C)c1.[Cl][Au]` [(R)-AuL1, (R)-3-Methyl-1-(1-phenylethyl)-1H-imidazol-3-ium gold(I) chloride], the IC50 in series [1] (MTT, 72 h, mean ± SD) is 5.8 ± 0.5 µM; in series [2] (MTT, 72 h, mean ± SD) it was 6.8 ± 0.4 µM; in series [3] (setting [10]), 2.1 ± 0.1 µM. Besides, the “inhibition of hTopoI relaxation of supercoiled DNA” value in series [6] (0.001 μM) is listed as “partially”; in series [6] (0.01 μM), “totally block”; in series [6] (0.1 μM) it was “preserved”; in [6] (1 μM) it was “preserved”. In addition, in [6] (total inhibition 0.01 vs 1 μM), the “hTopoI inhibiting concentration, times lower than that of (S)-AuL1” value stood at 100 times. Further, the “reduction of NO production” value in [7] (5 μM) is reported as “about 18%”. The “cytotoxicity toward RAW 264.7” value in [9] is recorded as “cytotoxic”.
`COc1ccc2c(c1)c(CC(=O)O)c(C)n2C(=O)c1ccc(Cl)cc1` [Ind, indomethacin, reference compound]: the “reduction of NO production” value in [7] (50 μM) was “about 26%”.
With `C[C@H](c1ccccc1)n1cc[n+]([C@H](C)c2ccccc2)c1.[Cl][Ag]` [(R)-AgL2, 1,3-Bis((R)-1′-phenylethyl)imidazolium silver(I) chloride], the IC50 turned out to be 17.6 ± 1.7 µM in [1] (MTT, 72 h, mean ± SD); 9.7 ± 0.8 µM in [2] (MTT, 72 h, mean ± SD); 24.8 ± 1.7 µM in series [3] (setting [10]). Also, in [8], the ROS reduction was ~12%.
On to `C[C@H](c1ccccc1)n1cc[n+](C)c1.[Ag][I]` [(R)-AgL1, (R)-3-Methyl-1-(1-phenylethyl)-1H-imidazol-3-ium silver(I) iodide], for which the IC50 in [1] (MTT, 72 h, mean ± SD) came out at 20.6 ± 1.4 µM; in [2] (MTT, 72 h, mean ± SD), 11.2 ± 0.6 µM; in [3] (setting [10]) it was 72.8 ± 5.8 µM.
